Assay outcomes from PubChem BioAssay.
Rows were chosen to be rich in hits. Some 1.9% of all compounds tested hit in one or more screens of this group.
MBD2 inh = inhibitors of MBD2 binding to methylated DNA, primary screen, biochemical, TR-FRET, DNA-binding domain, human. MBD2 binding to methylated oligonucleotide. Methyl-CpG-binding domain protein 2 (Homo sapiens), Q9UBB5. inhibition, % at 4.4 µM. AID 686964, 2013. actives 0.31% (n = 370,000); in the data active = inhibition above about 13%
Rin1-Abl PPI inh = inhibitors of Rin1-Abl protein binding, primary screen, biochemical, TR-FRET; Tyrosine-protein kinase ABL1 (Homo sapiens) + Ras and Rab interactor 1 (Homo sapiens), …; inhibition, % at 7.35 µM; actives 0.4% (n = 360,000); AID 588664, 2011; in the data active = inhibition above about 5%, passing the limit was not always enough
UHRF1 binding = UHRF1 methylated DNA binding inhibitors, primary screen, counter-screen for MBD2 inhibitor project, biochemical, TR-FRET, human UHRF1, single concentration | E3 ubiquitin-protein ligase UHRF1 (Homo sapiens), Q96T88 | UHRF1 binding to methylated oligo | inhibition, % at 4.4 µM | actives 0.75% (n = 370,000) | AID 687016, 2013; in the data active = inhibition above about 21%;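 also: UHRF1 SRA domain binding a hemimethylated CpG hairpin DNA probe; 0% = median of test compound wells and 100% = reference inhibitor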
LEDGF integ inh = blockers of LEDGF/p75-dependent integrase strand transfer – biochemical, TR-FRET, high throughput, primary screen; TR-FRET IN-LEDGF/p75 DNA integration, Eu/Cy5; inhibition, % at 3.7 µM; actives 0.64% (n = 370,000);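 active = inhibition above the screen-wide mean plus 3 SD, cut at about 13% in these data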;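 also: signal is the Cy5 over europium emission ratio at 671 and 618 nm; 0% = plate median of compound wells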
TDP2 inh = human TDP2 enzyme inhibitors, primary screen, biochemical, epi absorbance, recombinant enzyme | actives 0.34% (n = 370,000) | AID 720702, 2013 | Tyrosyl-DNA phosphodiesterase 2 (Homo sapiens), O95551 | T5PNP hydrolysis, p-nitrophenol absorbance 415 nm | inhibition, % at 12.8 µM;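 active = inhibition above the mean of all tested compounds plus 3 SD, set per campaign, cut at about 25% in these data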;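 also: 0% = DMSO with enzyme and 100% = buffer with substrate but no TDP2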
Target sequence (O95551 whole entry, looked up): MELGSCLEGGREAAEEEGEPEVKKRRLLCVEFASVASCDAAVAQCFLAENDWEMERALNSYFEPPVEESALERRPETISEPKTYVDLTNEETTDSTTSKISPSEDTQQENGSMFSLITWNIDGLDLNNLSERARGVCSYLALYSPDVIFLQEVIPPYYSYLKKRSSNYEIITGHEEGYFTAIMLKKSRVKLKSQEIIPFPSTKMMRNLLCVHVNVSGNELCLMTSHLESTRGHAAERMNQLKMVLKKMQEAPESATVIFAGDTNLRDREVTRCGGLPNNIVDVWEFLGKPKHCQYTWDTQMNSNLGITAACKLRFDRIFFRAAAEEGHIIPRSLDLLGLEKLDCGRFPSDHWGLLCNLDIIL
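Assay system: Recombinant human TDP2 | Quantity: 120 nM TDP2 per well | Incubation: 2 h at 37 °C | Signal: Epi absorbance | Evaluation: Percent inhibition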
IN multimer act = HIV-1 IN multimer formation enhancers, counter-screen for LEDGF/p75 integration inhibitor project, biochemical, TR-FRET; shares compounds with LEDGF integ inh; TR-FRET HIV-1 integrase multimerization; actives 17% (n = 2,000); AID 1053131, 2014; activation, % at 7.7 µM; in the data active = activation above about 8.9%
TRFRET interf = TR-FRET optical interference artefacts, confirmation, artefact control for LEDGF/p75-dependent integration inhibitor project, biochemical, HIV-1 IN multimerization | shares compounds with LEDGF integ inh | TR-FRET optical interference counterscreen | inhibition, % at 7.7 µM | 2,000 tested, under 10 active | AID 1053135, 2014;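 active = inhibition above the mean over all tested compounds plus 3 SD, which no compound reached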;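 also: 0% = integrase with antibodies and DMSO and 100% = antibodies without integrase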
LEDGF integ conf = inhibitors of HIV-1 IN-LEDGF/p75 DNA integration, confirmation, biochemical, TR-FRET | TR-FRET LEDGF/p75-dependent HIV-1 integration | actives 36% (n = 2,000) | inhibition, % at 3.7 µM | shares compounds with LEDGF integ inh | AID 1053136, 2014; in the data active = inhibition above about 14%
The depositor's hits bear a star; x = not tested or not shown.

SMILES | MBD2 inh | Rin1-Abl PPI inh | UHRF1 binding | LEDGF integ inh | TDP2 inh | IN multimer act | TRFRET interf | LEDGF integ conf
COc1ccc(C2CC3CN(C4CCCCC4)C(=O)C3N2C)cc1 (configuration not stated) | -2.4 | x | 1.0 | -3.0 | 0.2 | x | x | x
CCCCCCCCCSc1n[nH]c(N)n1 | -4.7 | 4.2 | 0.3 | 46.4* | -2.0 | -0.7 | 2.1 | -4.0
COC(=O)C1CN(Cc2cn(Cc3ccc(OC)cc3)nn2)CCS(=O)(=O)N1Cc1ccc(C)cc1 (configuration not stated) | 2.9 | x | -1.5 | -2.9 | -4.1 | x | x | x
N#Cc1c(NC(=O)CSc2ncnc3sccc23)oc(-c2ccco2)c1-c1ccco1 | 11.9 | 0.0 | 17.2 | 26.9* | 5.9 | 13.6* | -48.4 | 57.6*
O=C1CCC[C@H]2C[C@H](NCc3ccc(Br)cc3)CC[C@]23CCCN13 | -1.0 | x | 0.8 | -0.8 | -2.2 | x | x | x
Cc1ccc(N2C(=O)CCC2(C(N)=O)c2ccccc2)cc1 (configuration not stated) | 0.9 | 2.9 | -1.0 | -1.6 | -0.1 | x | x | x
O=C(CCC1CCCCC1)Nc1nccs1 | 1.3 | 2.1 | -1.4 | 20.9* | 1.4 | 0.0 | -0.1 | -3.8
COCCn1c(CCC(=O)O)ccc1-c1cccs1 | 0.2 | -0.3 | -0.2 | 3.4 | 2.7 | x | x | x
Cc1ccc(NC(=O)c2ccc(S(=O)(=O)NCc3ccco3)cc2)nc1 | 4.3 | 4.2 | -3.2 | 2.2 | 0.8 | x | x | x
Cc1ccc2c(c1C)NC(C(=O)O)C1CC=CC21 (configuration not stated) | x | 6.6 | x | x | x | x | x | x
CC(=O)Nc1ccc(CNc2nc(NC(C)C)nc3ccsc23)cc1 | 5.2 | 0.4 | 4.5 | -3.3 | -10.7 | x | x | x
CCOC(=O)[C@@]12CCCC3=C1N(CCC3)C(=O)[C@H]2CC(=O)N1CCC(c2ccccc2)CC1 | -0.5 | x | -3.8 | 5.8 | -3.1 | x | x | x
CCCCCCCCNC(=O)C1CSCCS(=O)(=O)N1Cc1ccccc1 (configuration not stated) | -4.2 | x | -0.9 | 6.0 | -6.2 | x | x | x
CCCOc1ccc(CC(=O)NCCc2ccccc2)cc1OC | -4.7 | 2.9 | -0.2 | 13.9* | -18.9 | 1.3 | -4.8 | -4.4
Oc1ccc(Br)cc1-c1cc(-c2ccccc2Cl)[nH]n1 | 7.0 | -3.7 | 6.4 | 25.5* | -17.4 | 1.1 | -5.8 | -3.7
O=C(Nc1ncc2c(n1)CC(c1ccco1)CC2=O)c1ccco1 (configuration not stated) | -3.2 | -4.0 | 9.8 | 13.4* | -9.2 | 0.8 | -4.1 | 0.1
CN(C)c1ccc(O)c2c1CC1CC3C(N(C)C)C(=O)C(C(N)=O)=C(O)[C@@]3(O)C(=O)C1=C2O (some centres not stated) | 6.7 | 8.9 | 12.9 | 22.1* | -5.8 | 10.0* | -50.4 | 2.3
COC(=O)[C@]12C[C@H](CC(=O)N3CCCCC3)C(=O)N(CCc3ccc(OC)c(OC)c3)C1=C[C@H](C(C)(C)C)O[C@@H]2C | -3.0 | x | -1.1 | -0.5 | -2.8 | x | x | x
O=C(NCC(=O)N1CCCC1)c1ccc(Br)cc1 | -6.3 | 0.4 | 0.4 | -0.3 | 9.7 | x | x | x
Cc1ccc(Oc2nnc(-c3cccs3)c3ccccc23)cc1 | 5.3 | -1.9 | 2.5 | 2.8 | -1.6 | x | x | x
NC(=O)C1(c2ccccc2)CCC(=O)N1c1ccccc1 (configuration not stated) | 3.0 | -2.7 | 2.7 | 34.9* | 0.9 | 1.1 | -3.8 | -1.3
COC/C=C/C1=CC2=CC(=O)C(C)(OC(=O)c3cnc4ccccc4n3)C(=O)C2=CN1Cc1ccccc1 (configuration not stated) | -6.6 | -2.7 | -2.9 | 15.2* | 5.3 | 4.1 | -14.4 | 11.3
C/C(=N\Nc1cccc(C(=O)O)c1)c1cc2ccccc2o1 | 7.1 | -0.1 | 3.4 | 3.4 | 5.9 | x | x | x
NC(=O)c1sc2nc(-c3ccco3)ccc2c1N | 11.9 | 1.2 | 27.9* | 40.7* | 6.7 | 12.6* | -63.5 | 8.3
O=C(Nc1ccc(C(=O)O)cc1)/C(=C\c1ccco1)NC(=O)c1ccc(Br)cc1 | 5.1 | 1.1 | 10.1 | 14.2* | 15.8 | -0.5 | 2.5 | 1.8
SMILES | MBD2 inh | Rin1-Abl PPI inh | UHRF1 binding | LEDGF integ inh | TDP2 inh | IN multimer act | TRFRET interf | LEDGF integ conf
C/C(=C\C(=O)c1ccccc1)Nc1ccc(O)cc1 | -6.3 | 9.6 | 0.9 | 20.5* | 21.3 | 2.8 | -13.8 | 0.5
CCOc1ccc(Cc2c(C)[nH]c3ccc(C(=O)O)cc3c2=S)cc1 | 2.4 | 3.1 | 2.8 | 13.9* | -0.6 | 1.3 | -4.9 | 2.5
COCCNCC1C(Oc2ccc(Cl)cc2)C(=O)N1c1ccccc1C (configuration not stated) | -3.2 | -0.1 | 4.0 | -2.6 | 4.3 | x | x | x
COCCN1C(=O)CN(S(C)(=O)=O)CC1(C)C(=O)NCc1ccccc1 (configuration not stated) | 1.4 | x | 0.5 | 14.3* | 7.9 | 0.2 | -0.8 | -0.7
C[C@H]1CN([C@@H](C)CO)C(=O)CCCn2nncc2CO[C@@H]1CN(C)S(=O)(=O)c1ccc(Oc2ccccc2)nc1 | 1.8 | 0.0 | -1.1 | 26.2* | -0.8 | -0.4 | 2.0 | -12.9
CCS(=O)(=O)Nc1ccc2c(c1)C(=O)N(C)[C@@H]1CC[C@H](CC(=O)OC)O[C@H]1CO2 | -0.7 | x | 0.3 | 5.5 | -2.1 | x | x | x
Cn1c(NC(=O)/C=C/c2c(F)cccc2Cl)cc(=O)n(C)c1=O | 1.0 | 3.4 | -4.4 | 5.9 | 7.8 | x | x | x
C=CCN1C(=O)[C@@H](CC(=O)NCCc2ccccc2OC)[C@]2(C(=O)OC)CCCCC=C12 | -1.9 | x | 0.6 | -1.9 | -2.0 | x | x | x
CN(C)S(=O)(=O)N1CCN(C(=O)N(c2ccccc2)c2ccccc2)CC1 | 3.0 | 0.3 | 2.6 | 70.7* | -0.2 | -0.2 | 1.0 | -0.5
N#Cc1c(N)[nH]c(C(=O)c2ccccc2)c1-c1ccccc1Br | -7.1 | x | -2.7 | 31.9* | 5.0 | -0.3 | 1.6 | -3.5
COc1ccccc1NC(=O)CSCC(=O)N1c2ccccc2CCc2ccccc21 | -0.2 | -1.3 | 4.7 | 13.4* | 0.0 | 0.5 | -1.5 | -2.4
O=C(CNC(=O)c1ccco1)NCC(c1ccco1)N1CCCCC1 (configuration not stated) | -4.8 | 1.1 | -1.8 | -0.6 | -5.3 | x | x | x
C=CCn1cnc2c(NCc3ccccc3)ncnc21 | 2.2 | 0.9 | -1.1 | 88.7* | 0.0 | 1.1 | -3.6 | -0.1
